Key:
[1] = target: Metabotropic glutamate receptor 5 (Rattus norvegicus, UniProt P31424); assay: Displacement of [3H]M-MPEP from mGluR5 in Sprague-Dawley rat brain membranes (cerebellum removed) after 45 mins by liquid scintillation counting
[2] = Metabolic stability in rat liver microsomes assessed as compound remaining after 60 mins by UPLC analysis; format: ADME, Microsome; conditions: read-out: Stability
How it was run: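 Pooled rat liver microsomes (0.52 mg/mL protein). Tracer (20–50 nM) preincubated 5 min with 10 mM NADPH in 0.1 M phosphate pH 7.4 at 37 °C before microsomes were added; testosterone served as positive control and boiled microsomes as negative control. Reactions quenched with ice-cold acetonitrile at 0, 15, 30 and 60 min, centrifuged, and supernatant run by UPLC.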

Striatum = assay: Drug uptake in Sprague-Dawley rat striatum at 0.5 to 5 nM after 45 mins by autoradiography; format: ADME, tissue-based; conditions: 0.75 h, 0.005 µM
How it was run: (§1)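 Frozen rat brain slices thawed 30 min at rt, preincubated 10 min at 4 °C in HEPES–BSA buffer pH 7.4, then covered with 0.5 or 5 nM [18F] tracer for 45 min at rt in a humid chamber. Blocking was by co-incubation with excess unlabeled ABP688. Washes were 3×3 min in HEPES buffer and 2×5 s in water at 4 °C, followed by 40 min drying and 7 min phosphor-plate exposure.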

Plasma [3] = assay: Metabolic stability in rat plasma after 120 mins by UPLC analysis; format: ADME, cell-free; conditions: 2 h
How it was run: (§2)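 [18F] tracer in ethanol added to human or rat plasma and incubated at 37 °C for 120 min. Aliquots taken at 0, 30, 60, 90 and 120 min into ice-cold acetonitrile, centrifuged (5000g, 4 °C, 10 min), and supernatant analysed by radio-UPLC.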

Brain = assay: Drug uptake in Sprague-Dawley rat brain slices at 0.5 to 5 nM after 45 mins by autoradiography in presence of 500 nM of ABP688; format: ADME, tissue-based; conditions: 0.75 h, 0.005 µM
How it was run: as §1

Hippocampus = assay: Drug uptake in Sprague-Dawley rat hippocampus at 0.5 to 5 nM after 45 mins by autoradiography; format: ADME, tissue-based; conditions: 0.75 h, 0.005 µM
How it was run: as §1

Cortex = assay: Drug uptake in Sprague-Dawley rat cortex at 0.5 to 5 nM after 45 mins by autoradiography; format: ADME, tissue-based; conditions: 0.75 h, 0.005 µM
How it was run: as §1

Plasma [4] = assay: Metabolic stability in human plasma after 120 mins by UPLC analysis; format: ADME, cell-free; conditions: 2 h
How it was run: as §2

[5] = Lipophilicity, log D of the compound at pH 7.4 by shake flask method; format: physicochemical; conditions: buffer
How it was run: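 Shake-flask log D (n = 5): [18F] tracer (80 kBq) added to 0.5 mL 1-octanol and 0.5 mL phosphate buffer pH 7.4, each pre-saturated with the other. Mixed 15 min, centrifuged at 5000g for 5 min, and radioactivity in each phase gamma-counted.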

Sequence of Metabotropic glutamate receptor 5 (P31424 whole entry): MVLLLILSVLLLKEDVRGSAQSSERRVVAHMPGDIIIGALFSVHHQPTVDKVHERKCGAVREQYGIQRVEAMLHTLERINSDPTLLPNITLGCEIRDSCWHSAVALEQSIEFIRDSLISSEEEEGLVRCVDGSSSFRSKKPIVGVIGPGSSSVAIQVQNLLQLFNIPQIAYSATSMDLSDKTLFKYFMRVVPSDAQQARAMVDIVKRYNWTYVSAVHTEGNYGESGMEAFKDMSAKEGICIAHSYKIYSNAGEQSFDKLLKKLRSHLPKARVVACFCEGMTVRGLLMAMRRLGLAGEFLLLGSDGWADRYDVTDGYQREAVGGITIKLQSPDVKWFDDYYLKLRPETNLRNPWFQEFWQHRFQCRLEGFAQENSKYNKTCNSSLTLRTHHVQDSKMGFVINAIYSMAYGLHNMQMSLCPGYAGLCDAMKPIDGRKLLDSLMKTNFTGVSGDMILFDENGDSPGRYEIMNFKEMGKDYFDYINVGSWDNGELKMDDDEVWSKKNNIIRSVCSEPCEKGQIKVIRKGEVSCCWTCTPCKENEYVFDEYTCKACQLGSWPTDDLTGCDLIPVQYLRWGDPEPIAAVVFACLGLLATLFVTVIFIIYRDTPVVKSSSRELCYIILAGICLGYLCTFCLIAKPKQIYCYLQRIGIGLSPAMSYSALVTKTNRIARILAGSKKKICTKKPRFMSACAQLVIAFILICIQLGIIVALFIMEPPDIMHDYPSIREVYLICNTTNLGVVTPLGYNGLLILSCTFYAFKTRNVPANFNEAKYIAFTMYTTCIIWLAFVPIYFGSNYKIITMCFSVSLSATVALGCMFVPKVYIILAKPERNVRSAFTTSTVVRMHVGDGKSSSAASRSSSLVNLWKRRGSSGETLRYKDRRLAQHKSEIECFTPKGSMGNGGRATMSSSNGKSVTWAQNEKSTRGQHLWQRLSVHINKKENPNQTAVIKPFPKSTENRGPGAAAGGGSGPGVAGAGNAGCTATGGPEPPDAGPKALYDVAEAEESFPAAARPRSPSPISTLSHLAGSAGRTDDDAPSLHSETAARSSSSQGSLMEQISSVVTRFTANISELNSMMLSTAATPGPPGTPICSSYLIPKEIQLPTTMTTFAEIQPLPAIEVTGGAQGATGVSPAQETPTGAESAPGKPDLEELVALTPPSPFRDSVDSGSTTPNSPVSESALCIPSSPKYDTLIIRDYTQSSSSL

**Q.** Which Ki [1] does the source give for Cc1nc(C#CC2=C/C(=N/OCCOCCF)CCC2)cs1 here?
**A.** 21.9 nM

**Q.** Which remaining at 1 h [2] does the source give for CO/N=C1/C=C(C#Cc2csc(C[18F])n2)CCC1 here?
**A.** 93%

**Q.** What about the Drug uptake (Striatum) of the same compound?
**A.** Active

**Q.** And the Stability (Plasma [3])?
**A.** Stable

**Q.** And the Drug uptake (Brain)?
**A.** Not Active

**Q.** And the Drug uptake (Hippocampus)?
**A.** Active

**Q.** And the Drug uptake (Cortex)?
**A.** Active

**Q.** And the Stability (Plasma [4])?
**A.** Stable

**Q.** What about the logD [5] of the same compound?
**A.** 1.6

**Q.** Which Ki [1] does the source give for CO/N=C1/C=C(C#Cc2nccs2)CCC1 here?
**A.** 20.3 nM

**Q.** With CO/N=C1/C=C(C#Cc2csc(CF)n2)CCC1 as the compound, how does the Ki [1] read?
**A.** 5.5 nM

**Q.** With FCCOCCO/N=C1/C=C(C#Cc2cscn2)CCC1 as the compound, how does the Ki [1] read?
**A.** 36 nM

Reference: ChEMBL document CHEMBL1212857, “Syntheses and pharmacological characterization of novel thiazole derivatives as potential mGluR5 PET ligands” (Bioorg Med Chem, 2010)
